According to ChEMBL document CHEMBL3352049, “Taxanes with high potency inducing tubulin assembly overcome tumoural cell resistances” (Bioorg Med Chem, 2014):
Active and inactive are the calls of the source. The rule behind the calls is not given here.

Tests used:
[1] = Cytotoxicity against human 1A9PTX10 cells by MTT assay; format: functional, cell-based; settings: 1A9/ptx-10
Procedure, shortened: (§1)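 MTT assay run as a modified version of an earlier method. IC50 in nM is the mean ± SEM of three independent assays. Relative resistance is the IC50 in the resistant line (1A9 tubulin mutants, or βIII-transfected HeLa) divided by the IC50 in the parental line (1A9 or HeLa).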

[2] = test system: 1A9; experiment: Cytotoxicity against human 1A9 cells by MTT assay; format: functional, cell-based; procedure, shortened: as §1
[3] = test system: microtubule (Bos taurus); experiment: Binding affinity to microtubule (Bos taurus) after 30 mins at 35 degC by flutax-2 displacement method
[4] = test system: A549; experiment: Cell cycle arrest at G2/M phase in human A549 cells at 60 nM after 20 hrs by flow cytometry; format: functional, cell-based
[5] = test system: microtubule (Bos taurus); experiment: Binding affinity to microtubule (Bos taurus) by TR-NOESY spectroscopy
[6] = test system: microtubule (Bos taurus); experiment: Binding affinity to microtubule (Bos taurus) after 30 mins at 32 degC by flutax-2 displacement method
[7] = test system: 1A9; experiment: Resistance ratio of IC50 for human 1A9/A8 cells to IC50 for human 1A9 cells; format: functional
[8] = Cell cycle arrest at G2/M phase in human A2780AD cells at 60 nM after 20 hrs by flow cytometry; format: functional, cell-based; settings: A2780 ADR
[9] = test system: A2780; experiment: Cell cycle arrest at G2/M phase in human A2780 cells at 30 nM after 20 hrs by flow cytometry; format: functional, cell-based
[10] = test system: A549; experiment: Cell cycle arrest at G2/M phase in human A549 cells at 30 nM after 20 hrs by flow cytometry; format: functional, cell-based
[11] = test system: HeLa; experiment: Cytotoxicity against human HeLa cells by MTT assay; format: functional, cell-based; procedure, shortened: as §1
[12] = test system: A2780; experiment: Cell cycle arrest at G2/M phase in human A2780 cells at 60 nM after 20 hrs by flow cytometry; format: functional, cell-based
[13] = Cytotoxicity against human MCF7/R cells by MTT assay; format: functional, cell-based; settings: MCF7R
[14] = test system: A549; experiment: Effect on microtubule cytoskeleton in human A549 cells assessed as induction of micronuleated cells with short microtubules in cytoplasm at 60 to 120 nM after 24 hrs by immunofluorescence assay; format: cell-based
Procedure, shortened: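 A549 cells were grown overnight on coverslips, then given DMSO vehicle or ligand (60 or 120 nM) for 24 h. Cells were permeabilized with Triton X-100 and fixed in 3.7% formaldehyde. Microtubules were stained with DM1A α-tubulin antibody and DNA with Hoechst 33342. Preparations were viewed by epifluorescence microscopy.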

[15] = test system: HeLa; experiment: Resistance ratio of IC50 for human HeLa cells transfected with wild-type tubulin beta3 to IC50 for human HeLa cells; format: functional
Procedure, shortened: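 Relative resistance is the IC50 in HeLa cells transfected with wild-type βIII-tubulin divided by the IC50 in parental HeLa cells. Each IC50 (nM) is the mean ± SEM of three independent assays.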

[16] = Cytotoxicity against human 1A9PTX22 cells by MTT assay; format: functional, cell-based; settings: 1A9/ptx-22; procedure, shortened: as §1
[17] = test system: 1A9; experiment: Resistance ratio of IC50 for human 1A9PTX10 cells to IC50 for human 1A9 cells; format: functional
Procedure, shortened: (§2)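 Relative resistance is the IC50 in the 1A9 tubulin-mutant line divided by the IC50 in parental 1A9 ovarian carcinoma cells. Each IC50 (nM) is the mean ± SEM of three independent assays.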

[18] = Cytotoxicity against human A2780AD cells by MTT assay; format: functional, cell-based; settings: A2780 ADR
[19] = test system: microtubule (Bos taurus); experiment: Binding affinity to microtubule (Bos taurus) after 30 mins at 40 degC by flutax-2 displacement method
[20] = test system: microtubule (Bos taurus); experiment: Binding affinity to microtubule (Bos taurus) after 30 mins at 37 degC by flutax-2 displacement method
[21] = Resistance ratio of IC50 for human A2780AD cells to IC50 for human A2780 cells; format: functional, A2780 ADR
[22] = test system: microtubule (Bos taurus); experiment: Binding affinity to microtubule (Bos taurus) by STD NMR spectroscopy
[23] = Cell cycle arrest at G2/M phase in human A2780AD cells at 30 nM after 20 hrs by flow cytometry; format: functional, cell-based; settings: A2780 ADR
[24] = biological target: Tubulin (Bos taurus) (UniProt Q6B856+Q862L2+Q862F3); experiment: Induction of calf brain tubulin polymerization assessed as tubulin concentration required to form microtubules by electron microscopy
Procedure, shortened: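 Critical tubulin concentration found by centrifugation and quantification of the polymer formed. Polymers adsorbed onto formvar/carbon-coated copper grids, stained with 1% uranyl acetate, and viewed by electron microscopy at 100 kV.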

[25] = test system: microtubule (Bos taurus); experiment: Binding affinity to microtubule (Bos taurus) after 30 mins at 30 degC by flutax-2 displacement method
[26] = Cytotoxicity against human 1A9/A8 cells by MTT assay; format: functional, cell-based; procedure, shortened: as §1
[27] = test system: HeLa; experiment: Cytotoxicity against human HeLa cells transfected with wild-type tubulin beta3 by MTT assay; format: functional, cell-based; procedure, shortened: as §1
[28] = test system: A2780; experiment: Cytotoxicity against human A2780 cells by MTT assay; format: functional, cell-based
[29] = test system: microtubule (Bos taurus); experiment: Binding affinity to microtubule (Bos taurus) after 30 mins at 42 degC by flutax-2 displacement method
[30] = test system: microtubule (Bos taurus); experiment: Binding affinity to microtubule (Bos taurus) after 30 mins at 27 degC by flutax-2 displacement method
[31] = test system: 1A9; experiment: Resistance ratio of IC50 for human 1A9PTX22 cells to IC50 for human 1A9 cells; format: functional; procedure, shortened: as §2
[32] = test system: microtubule (Bos taurus); experiment: Binding affinity to microtubule (Bos taurus) after 30 mins at 26 degC by flutax-2 displacement method

`CC(=O)O[C@@]12CO[C@@H]1C[C@H](O)[C@@]1(C)C(=O)[C@H](OC(=O)N(C)C)C3=C(C)[C@@H](OC(=O)[C@H](O)[C@H](C=C(F)F)NC(=O)OC(C)(C)C)C[C@@](O)([C@@H](OC(=O)c4ccccc4)[C@H]21)C3(C)C` gave an IC50 [1] of 5.25 nM, an IC50 [2] of 3.2 nM and a Kb [3] of 10 ×10⁷ /M. For the same compound, the Activity [4] was “Active”, the Activity [5] was “Active” and the Kb [6] was 13 ×10⁷ /M. For the same compound, the “Ratio IC50” value [7] was 1.2, the Activity [8] was “Active” and the Activity [9] was “Active”. The Activity [10] was “Active”, the IC50 [11] was 2.5 nM and the Activity [12] was “Active”. The IC50 [13] was 4.3 nM, the Activity [14] was “Active” and the “Ratio IC50” value [15] was 1.4. For the same compound, the IC50 [16] was 7 nM, the “Ratio IC50” value [17] was 1.6 and the IC50 [18] was 15.1 nM. For the same compound, the Kb [19] was 10 ×10⁷ /M, the Kb [20] was 10 ×10⁷ /M and the “Ratio IC50” value [21] was 4.3. For the same compound, the Activity [22] was “Active”, the Activity [23] was “Active” and the Activity [24] was 0.3 µM. The Kb [25] was 13 ×10⁷ /M, the IC50 [26] was 4 nM and the IC50 [27] was 3.5 nM. The IC50 [28] was 3.5 nM, the Kb [29] was 8 ×10⁷ /M and the Kb [30] was 14 ×10⁷ /M. For the same compound, the “Ratio IC50” value [31] was 2.2 and the Kb [32] was 15 ×10⁷ /M.
